# Experimental data taken from ChEMBL document CHEMBL1138747, “Synthesis and structure--activity relationship in a class of indolebutylpiperazines as dual 5-HT(1A) receptor agonists and serotonin reuptake inhibitors” (J Med Chem, 2004).
# Assays:
# [1] = target: 5-hydroxytryptamine receptor 1D (Rattus norvegicus, UniProt P28565); experiment: Inhibition of rat hydroxytryptamine 1D receptor
# [2] = system: Rattus norvegicus; experiment: Dose required to inhibit ultrasonic vocalisation on subcutaneous administered; assay type: functional; details: sc, read-out: ID50 (the source's name)
# Outline: (§1)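 Rat ultrasonic vocalization test. In a priming session, up to 10 grid-floor shocks were given (1.8 mA, 0.3 s, 20 s apart). Rats not vocalizing on three consecutive trials were excluded. Next day, rats were tested 2 h after dosing: five shocks, then vocalization duration recorded over 3 min. ID50 (dose for half-maximal inhibition) came from dose–response curves.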
# [3] = target: 5-hydroxytryptamine receptor 1B (Rattus norvegicus, UniProt P28564); experiment: Inhibition of rat hydroxytryptamine 1B receptor
# 5-hydroxytryptamine receptor 1B, sequence (P28564 whole entry): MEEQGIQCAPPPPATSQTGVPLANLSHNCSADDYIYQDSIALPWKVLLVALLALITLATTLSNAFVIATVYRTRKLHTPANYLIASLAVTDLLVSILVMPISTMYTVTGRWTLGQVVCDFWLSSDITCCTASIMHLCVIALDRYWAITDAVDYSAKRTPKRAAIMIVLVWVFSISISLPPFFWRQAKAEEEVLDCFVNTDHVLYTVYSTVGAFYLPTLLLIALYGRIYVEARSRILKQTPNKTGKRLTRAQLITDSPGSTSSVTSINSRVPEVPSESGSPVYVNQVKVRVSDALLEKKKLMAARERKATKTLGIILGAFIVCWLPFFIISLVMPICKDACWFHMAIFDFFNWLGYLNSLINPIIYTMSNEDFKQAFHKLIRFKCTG
# [4] = Inhibition of histamine H1 receptor
# [5] = target: 5-hydroxytryptamine receptor 2A (Rattus norvegicus, UniProt P14842); experiment: Inhibition of rat hydroxytryptamine 2A receptor
# 5-hydroxytryptamine receptor 2A, sequence (P14842 whole entry): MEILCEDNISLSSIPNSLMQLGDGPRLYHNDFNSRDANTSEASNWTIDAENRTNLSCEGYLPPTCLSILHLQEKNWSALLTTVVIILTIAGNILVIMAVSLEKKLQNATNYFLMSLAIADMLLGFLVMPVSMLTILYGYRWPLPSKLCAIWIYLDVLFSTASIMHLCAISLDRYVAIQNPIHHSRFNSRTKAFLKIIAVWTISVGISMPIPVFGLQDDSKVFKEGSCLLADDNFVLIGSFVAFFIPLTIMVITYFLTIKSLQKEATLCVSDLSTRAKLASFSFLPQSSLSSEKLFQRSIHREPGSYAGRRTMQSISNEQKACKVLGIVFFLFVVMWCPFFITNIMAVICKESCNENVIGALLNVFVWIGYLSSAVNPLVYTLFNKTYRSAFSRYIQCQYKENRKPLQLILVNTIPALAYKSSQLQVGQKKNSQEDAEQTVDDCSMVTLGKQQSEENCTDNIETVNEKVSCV
# [6] = system: Rattus norvegicus; experiment: Dose required to inhibit ultrasonic vocalisation on peroral administered; assay type: functional; details: po, read-out: ID50 (the source's name); outline: as §1
# [7] = target: 5-hydroxytryptamine receptor 6 (Rattus norvegicus, UniProt P31388); experiment: Inhibition of rat hydroxytryptamine 6 receptor
# 5-hydroxytryptamine receptor 6, sequence (P31388 whole entry): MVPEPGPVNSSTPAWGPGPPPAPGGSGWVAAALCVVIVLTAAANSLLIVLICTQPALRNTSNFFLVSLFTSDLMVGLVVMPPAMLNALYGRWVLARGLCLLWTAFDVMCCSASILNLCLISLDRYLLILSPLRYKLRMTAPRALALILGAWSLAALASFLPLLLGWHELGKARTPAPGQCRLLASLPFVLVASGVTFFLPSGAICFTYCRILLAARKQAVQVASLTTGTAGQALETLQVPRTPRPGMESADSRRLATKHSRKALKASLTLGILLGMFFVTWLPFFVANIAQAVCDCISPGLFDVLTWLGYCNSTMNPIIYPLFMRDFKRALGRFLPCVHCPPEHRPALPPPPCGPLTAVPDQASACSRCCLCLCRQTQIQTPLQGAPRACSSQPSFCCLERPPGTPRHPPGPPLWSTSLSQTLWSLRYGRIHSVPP
# [8] = target: T1, D(4) dopamine receptor (Rattus norvegicus, UniProt P30729); experiment: Inhibition of rat dopamine D4 receptor
# T1 sequence (P30729 whole entry): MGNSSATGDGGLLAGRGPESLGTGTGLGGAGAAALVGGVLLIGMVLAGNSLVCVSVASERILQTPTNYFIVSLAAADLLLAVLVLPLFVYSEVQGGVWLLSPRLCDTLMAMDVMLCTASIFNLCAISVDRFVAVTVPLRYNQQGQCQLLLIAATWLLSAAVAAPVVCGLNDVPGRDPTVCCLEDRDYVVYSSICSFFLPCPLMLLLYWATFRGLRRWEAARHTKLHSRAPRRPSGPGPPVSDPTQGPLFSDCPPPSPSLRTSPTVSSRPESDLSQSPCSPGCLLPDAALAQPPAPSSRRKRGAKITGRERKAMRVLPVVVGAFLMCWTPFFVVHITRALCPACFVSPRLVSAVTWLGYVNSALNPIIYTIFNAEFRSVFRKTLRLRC
# [9] = target: D(3) dopamine receptor (Rattus norvegicus, UniProt P19020); experiment: Inhibition of rat dopamine D3 receptor
# D(3) dopamine receptor, sequence (P19020 whole entry): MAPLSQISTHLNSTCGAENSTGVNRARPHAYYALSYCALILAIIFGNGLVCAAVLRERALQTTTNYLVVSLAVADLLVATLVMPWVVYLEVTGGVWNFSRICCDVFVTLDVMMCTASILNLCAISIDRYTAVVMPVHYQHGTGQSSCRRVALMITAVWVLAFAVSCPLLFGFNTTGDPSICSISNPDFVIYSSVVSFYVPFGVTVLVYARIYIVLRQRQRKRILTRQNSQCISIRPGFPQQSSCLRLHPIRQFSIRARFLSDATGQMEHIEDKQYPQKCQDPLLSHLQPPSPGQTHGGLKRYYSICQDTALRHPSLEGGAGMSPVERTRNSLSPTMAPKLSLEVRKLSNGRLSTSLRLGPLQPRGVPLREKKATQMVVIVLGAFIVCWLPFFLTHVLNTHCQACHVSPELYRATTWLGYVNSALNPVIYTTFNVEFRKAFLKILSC
# [10] = target: 5-hydroxytryptamine receptor 7 (Rattus norvegicus, UniProt P32305); experiment: Inhibition of rat hydroxytryptamine 7 receptor
# 5-hydroxytryptamine receptor 7, sequence (P32305 whole entry): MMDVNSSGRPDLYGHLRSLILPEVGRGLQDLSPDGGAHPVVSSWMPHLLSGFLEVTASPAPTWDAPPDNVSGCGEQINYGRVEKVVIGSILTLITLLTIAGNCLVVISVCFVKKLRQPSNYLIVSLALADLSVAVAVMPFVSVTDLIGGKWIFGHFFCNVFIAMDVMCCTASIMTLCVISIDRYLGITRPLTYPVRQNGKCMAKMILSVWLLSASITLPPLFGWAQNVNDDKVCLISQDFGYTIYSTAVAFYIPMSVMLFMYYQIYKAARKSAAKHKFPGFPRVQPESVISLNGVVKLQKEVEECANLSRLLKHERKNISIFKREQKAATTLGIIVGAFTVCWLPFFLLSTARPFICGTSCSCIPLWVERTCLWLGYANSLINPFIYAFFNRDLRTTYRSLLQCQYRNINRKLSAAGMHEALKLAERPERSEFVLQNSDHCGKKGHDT
# [11] = target: 5-hydroxytryptamine receptor 4 (Rattus norvegicus, UniProt Q62758); experiment: Inhibition of rat hydroxytryptamine 4 receptor
# 5-hydroxytryptamine receptor 4, sequence (Q62758 whole entry): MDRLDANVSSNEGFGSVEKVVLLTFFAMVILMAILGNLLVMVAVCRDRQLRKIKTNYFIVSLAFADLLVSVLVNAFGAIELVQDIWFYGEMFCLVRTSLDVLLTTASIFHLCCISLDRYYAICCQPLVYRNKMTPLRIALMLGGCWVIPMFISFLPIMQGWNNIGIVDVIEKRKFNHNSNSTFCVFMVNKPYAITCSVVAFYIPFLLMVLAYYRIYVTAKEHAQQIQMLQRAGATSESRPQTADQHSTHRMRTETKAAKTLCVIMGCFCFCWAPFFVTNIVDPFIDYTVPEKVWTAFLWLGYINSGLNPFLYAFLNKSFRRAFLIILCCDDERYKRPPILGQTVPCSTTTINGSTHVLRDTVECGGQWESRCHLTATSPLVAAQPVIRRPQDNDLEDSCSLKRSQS
# [12] = target: T2, Adrenergic receptor alpha-2 (Homo sapiens, UniProt P08913+P18825+P18089); experiment: Inhibition of alpha-2-adrenergic receptor; assay type: protein assay
# T2 sequence (P08913 whole entry): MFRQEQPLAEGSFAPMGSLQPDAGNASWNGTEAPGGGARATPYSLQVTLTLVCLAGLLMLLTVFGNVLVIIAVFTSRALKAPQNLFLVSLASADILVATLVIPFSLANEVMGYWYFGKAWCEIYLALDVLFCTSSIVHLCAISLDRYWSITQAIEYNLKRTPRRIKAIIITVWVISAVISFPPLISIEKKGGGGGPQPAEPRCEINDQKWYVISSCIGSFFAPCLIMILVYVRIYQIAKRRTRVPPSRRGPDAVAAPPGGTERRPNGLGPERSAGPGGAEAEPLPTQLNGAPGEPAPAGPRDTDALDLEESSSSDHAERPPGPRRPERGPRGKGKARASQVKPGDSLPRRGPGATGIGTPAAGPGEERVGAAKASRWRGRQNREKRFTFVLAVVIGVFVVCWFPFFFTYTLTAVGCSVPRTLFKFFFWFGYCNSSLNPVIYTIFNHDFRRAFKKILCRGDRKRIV
# T2 sequence (P18825 whole entry): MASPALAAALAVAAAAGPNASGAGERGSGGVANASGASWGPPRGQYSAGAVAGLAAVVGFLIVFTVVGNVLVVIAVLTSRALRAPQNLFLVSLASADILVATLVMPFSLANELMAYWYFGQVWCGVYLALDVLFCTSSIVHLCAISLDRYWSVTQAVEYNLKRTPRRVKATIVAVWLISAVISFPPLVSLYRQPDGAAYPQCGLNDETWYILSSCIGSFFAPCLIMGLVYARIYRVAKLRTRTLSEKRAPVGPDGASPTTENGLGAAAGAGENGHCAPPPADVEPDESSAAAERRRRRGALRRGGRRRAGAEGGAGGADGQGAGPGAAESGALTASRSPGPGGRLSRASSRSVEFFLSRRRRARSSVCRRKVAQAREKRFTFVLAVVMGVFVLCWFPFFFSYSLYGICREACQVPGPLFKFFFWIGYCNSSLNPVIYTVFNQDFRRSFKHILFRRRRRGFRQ
# T2 sequence (P18089 whole entry): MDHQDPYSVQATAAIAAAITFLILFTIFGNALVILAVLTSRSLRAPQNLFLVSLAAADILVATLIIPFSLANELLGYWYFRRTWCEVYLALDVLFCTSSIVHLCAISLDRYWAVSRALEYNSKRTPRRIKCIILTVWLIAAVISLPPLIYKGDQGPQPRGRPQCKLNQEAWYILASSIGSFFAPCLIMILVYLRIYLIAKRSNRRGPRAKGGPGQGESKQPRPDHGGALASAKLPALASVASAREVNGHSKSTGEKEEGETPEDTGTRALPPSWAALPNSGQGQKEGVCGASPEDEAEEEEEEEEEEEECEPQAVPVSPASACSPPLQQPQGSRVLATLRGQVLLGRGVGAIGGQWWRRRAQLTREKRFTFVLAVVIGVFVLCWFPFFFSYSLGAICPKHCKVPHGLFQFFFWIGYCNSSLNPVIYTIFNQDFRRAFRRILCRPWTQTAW
# [13] = target: T3, 5-hydroxytryptamine receptor 2C (Rattus norvegicus, UniProt P08909); experiment: Inhibition of rat hydroxytryptamine 2C receptor
# T3 sequence (P08909 whole entry): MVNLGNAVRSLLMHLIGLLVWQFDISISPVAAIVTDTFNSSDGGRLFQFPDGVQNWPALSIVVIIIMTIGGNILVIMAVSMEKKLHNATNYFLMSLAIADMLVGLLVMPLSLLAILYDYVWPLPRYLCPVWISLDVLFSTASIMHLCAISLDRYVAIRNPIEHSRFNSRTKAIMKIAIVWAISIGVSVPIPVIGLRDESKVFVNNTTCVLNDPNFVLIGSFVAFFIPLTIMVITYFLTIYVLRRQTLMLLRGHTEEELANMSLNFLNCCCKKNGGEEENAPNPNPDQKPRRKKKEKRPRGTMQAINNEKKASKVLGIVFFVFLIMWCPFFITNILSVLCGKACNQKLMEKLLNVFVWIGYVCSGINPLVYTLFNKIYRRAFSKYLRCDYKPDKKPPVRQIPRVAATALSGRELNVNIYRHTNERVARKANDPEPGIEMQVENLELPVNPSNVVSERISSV
# 5-hydroxytryptamine receptor 1D, sequence (P28565 whole entry): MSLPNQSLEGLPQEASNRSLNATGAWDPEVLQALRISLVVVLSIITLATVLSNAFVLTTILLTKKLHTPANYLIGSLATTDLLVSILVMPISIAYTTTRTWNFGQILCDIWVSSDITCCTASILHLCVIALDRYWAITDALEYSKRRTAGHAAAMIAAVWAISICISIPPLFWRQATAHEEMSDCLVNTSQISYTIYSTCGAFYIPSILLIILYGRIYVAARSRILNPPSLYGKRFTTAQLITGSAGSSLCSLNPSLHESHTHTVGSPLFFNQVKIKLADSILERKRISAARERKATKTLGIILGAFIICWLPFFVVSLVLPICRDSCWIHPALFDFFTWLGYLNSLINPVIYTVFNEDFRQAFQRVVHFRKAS
compound,measurement,setting,value
N#Cc1ccc2[nH]cc(CCCCN3CCN(c4ccc5oc(C(N)=O)cc5c4)CC3)c2c1 [VILAZODONE],IC50,[1],4 µM
same,ED50,[2],4 mg/kg
same,IC50,[3],5 µM
same,IC50,[4],0.317 µM
same,IC50,[5],1.51 µM
same,ED50,[6],13 mg/kg
same,IC50,[7],3 µM
same,IC50,[8],3.4 µM
same,IC50,[9],0.071 µM
same,IC50,[10],3.9 µM
same,IC50,[11],0.252 µM
same,IC50,[12],6 µM
same,IC50,[13],2 µM
